Reference: ChEMBL document CHEMBL3112565, “Identification of small molecule sphingomyelin synthase inhibitors” (Eur J Med Chem, 2014)
pEC50, pIC50: −log10 of the molar value. One block for each compound: values may come before it. The source made the active and inactive calls. The calls are words filed in the database; no cut-off is given here.

What was measured:
[1] = target: T1, Phosphatidylcholine:ceramide cholinephosphotransferase 2 (Homo sapiens, UniProt Q8NHU3); experiment: Inhibition of SMS2 (unknown origin) expressed in H5 insect cells using C6-NBD-Cer as substrate at 100 uM after 1 hr
T1 sequence (Q8NHU3 whole entry): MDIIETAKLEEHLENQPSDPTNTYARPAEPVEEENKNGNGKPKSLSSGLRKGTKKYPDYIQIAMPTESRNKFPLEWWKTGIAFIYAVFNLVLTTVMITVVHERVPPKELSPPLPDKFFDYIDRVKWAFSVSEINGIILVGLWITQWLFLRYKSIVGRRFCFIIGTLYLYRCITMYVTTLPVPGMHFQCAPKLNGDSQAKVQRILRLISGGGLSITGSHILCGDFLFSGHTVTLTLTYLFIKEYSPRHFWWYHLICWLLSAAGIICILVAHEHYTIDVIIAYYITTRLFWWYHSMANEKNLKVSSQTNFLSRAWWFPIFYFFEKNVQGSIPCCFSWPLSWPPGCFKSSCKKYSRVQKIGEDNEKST
Summary of the method: (§1)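 SMS2 came from homogenate of H5 insect cells overexpressing it, prepared at 50 mg pellet/mL in 0.25 M sucrose, 50 mM Tris-HCl pH 7.4, 1 mM EDTA and spun at 12,000 rpm for 10 min. The enzyme (2 µg total protein) was preincubated with inhibitor for 30 min at 37 °C in 10 mM HEPES pH 7.4, 3 mM MnCl2, 0.3% BSA. Reaction was started with 1.01 mM C6-NBD-Cer plus DMPC in DMSO and run 1 h at 37 °C. Product was quantified by HPLC as for SMS.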

[2] = target: T1, Phosphatidylcholine:ceramide cholinephosphotransferase 2; experiment: Inhibition of SMS2 (unknown origin) expressed in H5 insect cells using C6-NBD-Cer as substrate after 1 hr; summary of the method: as §1
[3] = Half life in saline solution at 24 degC; format: ADME
[4] = Inhibition of sphingomyelin synthase in ICR mouse liver homogenates using C6-NBD-Cer as substrate after 2 hrs; format: tissue-based
Summary of the method: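 Enzyme was the 12,000 rpm supernatant of ICR mouse liver homogenized at 300 mg/mL in 0.25 M sucrose, 50 mM Tris-HCl pH 7.4, 1 mM EDTA; 2 µg protein per assay. Preincubated with inhibitor 30 min at 37 °C in 10 mM HEPES pH 7.4, 3 mM MnCl2, 0.3% BSA. C6-NBD-ceramide and DMPC were then added and the reaction ran 2 h at 37 °C before ethanol quench. C6-NBD-SM was measured by C18 HPLC with fluorescence detection (ex 475/em 525 nm). IC50 from five inhibitor concentrations, triplicate, log[inhibitor] vs response fit.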

[5] = Inhibition of sphingomyelin synthase (unknown origin) by cell based assay; settings: Homo sapiens
[6] = Inhibition of sphingomyelin synthase (unknown origin); parameters: species or system Homo sapiens
[7] = Cytotoxicity against human HuH7 cells assessed as cell viability after 17 hrs by MTT assay; format: cell-based, Huh-7
Summary of the method: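 Huh-7 cells exposed to a range of concentrations for 17 h, then viability read by MTT. CC50 is the concentration giving 50% inhibition relative to vehicle (0.25% DMSO). Quintuplicate samples; mean of at least two independent tests.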

Mus musculus [8] = experiment: Inhibition of sphingomyelin synthase in ICR mouse assessed as decrease of sphingomyelin level in plasma at 6 mg/kg, ip after 2 hrs; format: functional, organism-based; parameters: dose 6 mg/kg
Summary of the method: (§2)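 Female ICR mice (about 25 g), n=5 per group, received 150 µg (6 mg/kg) in 15 µL DMSO plus 185 µL PBS pH 7.4, given i.v. or i.p.; controls got vehicle i.v. Blood was taken from the eye after 2 h and frozen in liquid nitrogen. Plasma ceramide and sphingomyelin were measured by mass spectrometry. Groups compared by Student's t-test.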

Mus musculus [9] = experiment: Inhibition of sphingomyelin synthase in ICR mouse assessed as decrease of sphingomyelin level in plasma at 6 mg/kg, iv after 2 hrs; format: functional, organism-based; parameters: dose 6 mg/kg; summary of the method: as §2
Mus musculus [10] = experiment: Inhibition of sphingomyelin synthase in ICR mouse assessed as increase of ceramide level in plasma at 6 mg/kg, ip after 2 hrs; format: functional, organism-based; parameters: dose 6 mg/kg; summary of the method: as §2
Mus musculus [11] = experiment: Inhibition of sphingomyelin synthase in ICR mouse assessed as increase of ceramide level in plasma at 6 mg/kg, iv after 2 hrs; format: functional, organism-based; parameters: dose 6 mg/kg; summary of the method: as §2
[12] = target: Sphingomyelin synthase (Mus musculus); experiment: Inhibition of SMS in ICR mouse liver homogenate using C6-NBD-Cer as substrate after 2 hrs

Structure (SMILES): c1ccc(COc2ccccc2CNc2ccccc2)cc1
- IC50 [1]: Not Active

Structure (SMILES): N#CC(Nc1ccccc1)c1cccc(OCc2ccccc2)c1 (centres undefined)
- pIC50 [2]: 4.29

Structure (SMILES): S=C(OC1CC2CC1C1CCCC21)[S][K] (centres undefined)
- half-life [3]: 19.5 min

Structure (SMILES): c1ccc(COc2ccccc2C(Nc2ccccc2)c2nnn[nH]2)cc1 (centres undefined)
- IC50 [1]: Not Active

Structure (SMILES): COc1ccccc1NC(C#N)c1ccccc1OCc1ccccc1 (centres undefined)
- pIC50 [4]: 4.45
- pIC50 [2]: 4.91

Structure (SMILES): N#Cc1ccccc1NC(C#N)c1ccccc1OCc1ccccc1 (centres undefined)
- pIC50 [2]: 4.69

Structure (SMILES): Cc1cccc(C)c1NC(C#N)c1ccccc1OCc1ccccc1 (centres undefined)
- pIC50 [2]: 4.50

Structure (SMILES): S=C(S)OC1CC2CC1C1CCCC21 (centres undefined)
- pIC50 [4]: 3.40
- pIC50 [2]: 3.65
- pEC50 [5]: 4.05
- pIC50 [6]: 3.43

Structure (SMILES): O=C(C(c1ccccc1)c1ccccc1)N1CCN(CC(O)COc2cccc3ncccc23)CC1 (centres undefined)
- pIC50 [6]: < 3.30

Structure (SMILES): N#CC(NCc1ccco1)c1ccccc1OCc1ccccc1 (centres undefined)
- pIC50 [2]: 4.15

Structure (SMILES): N#CC(Nc1ccccc1)c1ccc(OCc2ccccc2)cc1 (centres undefined)
- IC50 [1]: Not Active

Structure (SMILES): N#CC(Nc1ccccc1Cl)c1ccccc1OCc1ccccc1 (centres undefined)
- pIC50 [4]: 4.04
- pIC50 [2]: 4.80

Structure (SMILES): NC(=O)C(Nc1ccccc1)c1ccccc1OCc1ccccc1 (centres undefined)
- pIC50 [2]: 3.87

Structure (SMILES): Cc1ccccc1NC(C#N)c1ccccc1OCc1ccccc1 (centres undefined)
- pIC50 [2]: 4.17

Structure (SMILES): N#CC(Nc1ccccc1)c1ccccc1 (centres undefined)
- IC50 [1]: Not Active

Structure (SMILES): N#CC(Nc1ccccc1[N+](=O)[O-])c1ccccc1OCc1ccccc1 (centres undefined)
- pIC50 [2]: 4.56

Structure (SMILES): N#CC1c2ccccc2OC(c2ccccc2O)N1c1ccccc1 (centres undefined)
- pIC50 [12]: 4.12

Further lines, with some results ahead:

- pIC50 [2]: 4.68
Structure (SMILES): Cc1ccc(NC(C#N)c2ccccc2OCc2ccccc2)cc1 (centres undefined)

- IC50 [1]: Not Active
Structure (SMILES): COc1cccc(NC(C#N)c2ccccc2OCc2ccccc2)c1 (centres undefined)

- pIC50 [4]: 3.71
- pIC50 [2]: 4.09
Structure (SMILES): N#CC(Nc1ccc(C(N)=O)cc1)c1ccccc1OCc1ccccc1 (centres undefined)

- pIC50 [2]: 4.72
Structure (SMILES): N#CC(Nc1ccccc1O)c1ccccc1OCc1ccccc1 (centres undefined)

- pIC50 [2]: 4.32
Structure (SMILES): COc1ccc(NC(C#N)c2ccccc2OCc2ccccc2)cc1 (centres undefined)

- pIC50 [2]: 4.61
Structure (SMILES): N#CC(Nc1ccc(O)cc1)c1ccccc1OCc1ccccc1 (centres undefined)

- pIC50 [4]: 4.61
- pIC50 [2]: 4.87
Structure (SMILES): N#CC(Nc1ccccc1)c1ccccc1OCc1ccccc1 (centres undefined)
- CC50 at 17 h [7]: 245 µM
- inhibition (Mus musculus [8]): Active
- inhibition (Mus musculus [9]): Active
- inhibition (Mus musculus [10]): Active
- inhibition (Mus musculus [11]): Active

- pIC50 [4]: 4.03
- pIC50 [2]: 4.65
Structure (SMILES): N#CC(Nc1ccc(Cl)cc1)c1ccccc1OCc1ccccc1 (centres undefined)

- pIC50 [2]: 4.46
Structure (SMILES): N#CC(Nc1cccnc1)c1ccccc1OCc1ccccc1 (centres undefined)
